The test system of assay [1] is A549. The assay can be described thus: Cytotoxicity against human A549 cells after 24 hrs by MTT assay. It is filed as functional. To be noted: A549, 24 h, read-out: LD50 (the source's name). Summed up: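 Human alveolar epithelial A549 cells (ATCC) grown in HAM F12 with glutamine plus 10% FBS at 37 °C, 5% CO2. Seeded at 10^5 cells/well; after 24 h, medium renewed and compounds (ethanol stocks; vehicle control 0.1% ethanol) added to final 0.02–400 µM for 24 h. Viable cells by MTT; LD50 from concentration–response; means of three independent experiments with triplicates.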
(In general: Tetrazolium assays rely on reduction of a dye to a coloured formazan, in cell work by metabolically active cells.)

The test system of assay [2] is A549. The assay can be described thus: Cytotoxicity against human A549 cells after 24 hrs by MTT assay in presence of 3-methyladenine. Format: functional. The method in brief:
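A549 (HAM F12/glutamine, 10% FBS, 37 °C, 5% CO2) pretreated 2 weeks with 10 mM 3-MA in flask, medium changed every 2 days. Then 10^5 cells/well seeded in medium with 3-MA plus compounds at 0.02–400 μM final (ethanol vehicle, 0.1%), 24 h. Viability by MTT, LD50 derived. Means SD, three independent experiments, triplicates.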

The subject of assay [3] is A549. The assay can be described thus: Cytotoxicity against human A549 cells assessed as PI positive cells after 24 hrs by flow cytometry. Format: functional, cell-based. Summed up: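 A549 cells exposed 24 h to a range of compound concentrations, harvested by brief trypsinization, double-stained with Alexa Fluor 488 annexin V and propidium iodide, analysed by flow cytometry; percentage of cells positive for annexin V, PI or both scored against untreated control.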
Background: In flow cytometry, cells or beads pass a laser one at a time.

The test system of assay [4] is A549. The assay can be described thus: Cytotoxicity against human A549 cells after 24 hrs by MTT assay in absence of 3-methyladenine. It is filed as functional. The method in brief:
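A549 (ATCC) grown in HAM F12 with glutamine + 10% FBS, 37 °C, 5% CO2. Seeded 10^5 cells/well, medium renewed after 24 h, then exposed 24 h to 0.02–400 μM final (ethanol stock; 0.1% ethanol vehicle control). Viable cells by MTT; LD50 taken from curves. Means SD, three independent experiments in triplicate.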

For assay [5], the system named is A549. In words: Induction of 3-methyladenine-inhibited autophagy in human A549 cells assessed as increase in ceramide levels.

Active and inactive are the calls of the source. No cut-off for these calls is given here.

On to `CCCCCCCCCCCCCC[C@H]1OC[C@H](N)[C@H]1O`, for which, in the assay on A549 [1], the CC50 was found to be 2.5 µM. Moreover, the outcome in the assay with A549 [2] was inactive. Also, the Activity entry in the assay with A549 [3] is “Dose-dependent effect”.

With `CCCCCCCCCCCCCC[C@H]1OC[C@H](N)[C@@H]1O` [2-EPI JASPINE B], in the assay with A549 [1], the CC50 is 1.25 µM. The outcome in the assay with A549 [2] was inactive. Further, the Activity entry in the assay on A549 [3] is “Dose-dependent effect”.

With `CCCCCCCCCCCCCC[C@H](O)[C@@H](O)[C@@H](N)CO`, the Activity in the assay with A549 [2] came to 29.4 µM; with A549 [4], 28.2 µM.

`CCCCCCCCCCCCCC[C@@H]1OC[C@H](N)[C@@H]1O` [PACHASTRISSAMINE]: the CC50 with A549 [1] stood at 0.13 µM. The Activity result in the assay on A549 [5] and in the assay with A549 [3] was “Dose-dependent effect” in each case. Further, the outcome in the assay with A549 [2] was inactive.

`CCCCCCCCCCCCCC[C@@H]1OC[C@H](N)[C@H]1O`: the CC50 with A549 [1] came out at 1.5 µM. For the same molecule, the result in the assay with A549 [2] was inactive. In the assay on A549 [3], the Activity entry is “Dose-dependent effect”.

Values taken from ChEMBL document CHEMBL1139327, “Synthesis and biological properties of Pachastrissamine (jaspine B) and diastereoisomeric jaspines” (2009).
